Assay outcomes deposited in PubChem BioAssay by Johns Hopkins Ion Channel Center.
Sampled rows, rich in hits. Any-hit rate of the full collection: about 2.3%.
TRPC4 PAM: positive allosteric modulators of TRPC4, primary screen, cell-based, mouse TRPC4beta, HEK293 mu-opioid, Fluo-4 calcium; Short transient receptor potential channel 4 (Mus musculus), Q9QUQ5; DAMGO EC20, Fluo-4 Ca2+ flux; hits give high values; AID 2227, 2009; 310,000 tested, 0.42% active; B-score at 10 µM;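 active means B-score of calcium response area above 5 SD of library B-scores, with initial fluorescence ratio within 5 SD of library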;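 further: B-score of integrated fluorescence ratio over time as area under calcium response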
TRPC6 inh: mouse TRPC6 channel inhibitors, primary screen, cell-based, HEK293, membrane potential dye | ACh-evoked depolarization; hits give low values | B-score at 10 µM | 310,000 tested, 1.1% active;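 active means B-score under library mean minus 3 SD, initial fluorescence not abnormally high, positive integrated signal ratio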;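 further: B-score derived from integrated fluorescence ratio over the kinetic read; more negative B-score means stronger inhibition of depolarization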
TRPC4 inh: inhibitors of mouse TRPC4 channel, primary screen, Fluo4 calcium, HEK293 TRPC4beta/mu-opioid cells. Short transient receptor potential channel 4 (Mus musculus), Q9QUQ5. DAMGO-evoked Fluo4 calcium flux; hits give low values. B-score at 10 µM. 300,000 tested, 0.39% active. AID 2247, 2010;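 active means B-score over 3 SD under the library average, no early fluorescence shift, positive overall ratio signal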
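Material: HEK293 cells with stable TRPC4beta plus mu-opioid receptor expression; probe or stimulus: DAMGO in two steps, submaximal then maximal; technique: Fluo4 calcium fluorescence by kinetic imaging, 5 s 1 Hz baseline; measure: integrated fluorescence ratio relative to baseline, converted to per-well B score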
TRPC6 activator: mouse TRPC6 channel activators, primary screen, cell-based, HEK293, membrane potential dye. 310,000 tested, 0.13% active. Short transient receptor potential channel 6 (Mus musculus), Q61143. B-score at 10 µM. AID 2550, 2010. HEK293-TRPC6 membrane potential dye fluorescence; hits give high values;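 active means B-score of the integrated fluorescence ratio above library mean plus 3 SD, and starting fluorescence ratio within library mean plus 5 SD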;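 further: higher score means more depolarization so channel activation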
TRPC4 act: activators of mouse TRPC4 channel, primary screen, Fluo4 calcium, HEK293 TRPC4beta/mu-opioid cells; B-score at 10 µM; 310,000 tested, 0.49% active; Fluo4 calcium fluorescence; hits give high values; AID 2237, 2010; Short transient receptor potential channel 4 (Mus musculus), Q9QUQ5;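 active means B-score above 5 SD of library B-scores, and initial fluorescence ratio not above library mean plus 5 SD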;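 further: positive B-score marks a calcium rise read as TRPC4 activation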
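Assay system: HEK293 stable line with TRPC4beta plus mu-opioid receptor. Times: dye 45 min RT, read 110 s. Measured by: kinetic Fluo4 calcium fluorescence. Measure: B score of integrated ratio. Controls: assay buffer as low control, maximal DAMGO as high control.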
The depositor's hits bear a star; i = inactive; · = not tested or not shown.

SMILES | TRPC4 PAM | TRPC6 inh | TRPC4 inh | TRPC6 activator | TRPC4 act
Cc1cc(Cl)c(OCCCCNC(C)(C)C)c(Br)c1 | i | i | i | 12* | i
Cc1ccc(C)c(OCCCCn2ccnc2)c1 | i | i | i | i | 133*
O=c1ccc(OCCOc2ccccc2)nn1-c1ccccc1 | 17* | i | i | i | i
CCN1CCN(C(=S)Nc2ccsc2C(=O)OC)CC1 | i | i | i | i | 57*
Cc1cc(N2CCN(C)CC2)n2cc(-c3ccc(F)cc3)nc2n1 | 15* | i | i | i | i
CN(C)S(=O)(=O)N1CCN(c2ccc([N+](=O)[O-])c(NC3CC3)c2)CC1 | 10* | i | i | i | i
COC(=O)[C@@]12CCCCN1[C@H](c1ccc(-c3ccc(OC)cc3)cc1)[C@@H]1C(=O)N(C)C(=O)[C@@H]12 | 13* | i | i | i | i
N#CC1=C(N)C2=CCCC[C@H]2[C@H](c2cccc(F)c2)C1(C#N)C#N | 34* | i | i | i | i
CCCC(=O)Nc1ccc(C(=O)NNC(=S)NC(=O)c2cccs2)cc1 | i | i | i | i | i
O=C1CN=C(Nc2cccc(C(F)(F)F)c2)N1C1CCCC1 | i | i | -6* | i | i
Cc1cc(C)cc(NC(=S)N2CCN(c3ncc(C(F)(F)F)cc3Cl)CC2)c1 | i | i | i | i | 141*
CCCC(=O)Nc1cc(C)c2c(=O)oc3ccccc3c2n1 | i | i | i | i | i
O=C(CCn1nc(-c2ccc(Cl)cc2)ccc1=O)N1CCN(c2ccc(F)cc2)CC1 | i | i | i | i | i
C(=N\Nc1nc2ccccc2[nH]1)/c1cccc2nccnc12 | i | i | i | i | i
CCOC(=O)C1CCCN(C(=O)CCn2nnnc2CN2CCOCC2)C1 (centres undefined) | 10* | i | i | i | i
C=CCNC(=O)N1CCCC(N2CCN(c3ccccc3OC)CC2)C1 (centres undefined) | i | i | i | i | i
Cc1n[nH]c(C)c1CCCCOc1ccccc1F | i | i | -6* | i | i
Cc1ccc(CC(CC(=O)O)C(=O)NCC23CC4CC(CC(C4)C2)C3)cc1 (centres undefined) | 14* | i | i | i | i
Cc1cc(C)nc(NC(=O)C2c3ccccc3Oc3ccccc32)n1 | i | i | i | i | i
CN(C)c1ccc(NC(=O)C2C3C=CC(C3)C2C(=O)O)cc1 (centres undefined) | 21* | i | i | i | i
O=C(CS(=O)(=O)c1ccc(Cl)cc1)NCCS(=O)(=O)c1ccc(Cl)cc1 | i | i | i | i | i
Cc1ccc(C2=NN(C(=O)CCCC(=O)O)C(c3ccc4c(c3)OCO4)C2)cc1 (centres undefined) | i | i | i | i | i
CCCn1c(NC(=O)c2cccc(S(=O)(=O)N3CCCC3)c2)nc2ccccc21 | 43* | i | -6* | i | i
CC#CCN1c2ccccc2[C@]23C[C@@H](C(=O)OC)N(C(=O)NC4CCCCC4)C2=NC(C(=O)OC)=C(C(=O)OC)[C@H]13 | i | i | i | i | i
O=C(/C=C/c1cccc([N+](=O)[O-])c1)N1CCN(c2ccc(F)cc2)CC1 | i | i | i | i | i
CCCCCSc1nnc2c(n1)OC(c1cccn1C)N(C(C)=O)c1ccccc1-2 (centres undefined) | i | i | i | i | 193*
O=[N+]([O-])c1ccc(C[n+]2cccc3ccccc32)cc1 | i | i | i | i | i
COc1cc2cc(C(N)=O)c(N)nc2cc1OC | 13* | i | i | i | i
COc1cc([N+](=O)[O-])ccc1-c1ccc(/C=N/NC(=O)c2ccccc2O)o1 | i | i | i | i | i
